Records with an inconclusive call do not appear.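 Rule for the calls, unless noted: active = cell viability at or below a set limit in both duplicate runs, the limit being the all-compound median minus 4 SD (cut at about 23% in these data, passing the limit was not always enough); inconclusive = no clear call, values can overlap the other calls; inactive = the rest.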
Columns and labels:
[1] = S. cerevisiae growth inhibition in permissive medium (OD615), pilot counter-assay for S. cerevisiae lifespan shortening project, permissive growth control (AID 705;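 active = growth inhibition above 25% in both replicates, a cutoff set 3 SD above the mean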); conditions: OD615, 24 h, at 10 µM, stronger effect = higher value
Summary of the method: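 Material: engineered DeaD yeast; compound dosing: one dose 10 µM, DMSO 0.25% final; measure: yeast growth inhibition indicated by reduced 24 h OD615; detection: OD615 turbidity read; incubation: cells pre-grown 4 h, then 24 h compound exposure, 30 °C humidified; medium: permissive synthetic complete medium with raffinose and galactose carbon sources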

[2] = S. cerevisiae growth inhibition in restrictive medium, OD615, pilot screen, restrictive growth control, yeast lifespan reduction project (AID 706;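 active = growth inhibition above a set limit, 3 SD over mean compound inhibition, in both replicates, cut at about 43% in these data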;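 note: modified DeaD lifespan yeast strain shifted to restrictive glucose medium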); conditions: OD615, 48 h, at 10 µM, stronger effect = higher value
Summary of the method: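 material = engineered S. cerevisiae DeaD strain | medium = glucose-based CSMM-D restrictive medium | times = 4 h pre-incubation, 48 h exposure at 30 °C | technique = OD615 absorbance reading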

[3] = doxorubicin toxicity protection in MRP-1 cells – H69AR cells, CellTiter-Glo, duplicate, MRP-1 activator project, pilot screen (AID 807;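 active = viability increase at or above a cutoff of the median across tested compounds plus 3 SD, cut at about 8.5% in these data, passing the limit was not always enough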;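 note: compound pretreatment 18-22 h then 72 h combined with doxorubicin; 0% = doxorubicin alone and 100% = vehicle without doxorubicin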); conditions: H69AR viability with doxorubicin, CellTiter-Glo luminescence; at 10 µM; stronger effect = higher value
[4] = viability of HCT116 without oncogenic beta-catenin – human colon tumor cells, pilot screen (AID 823); conditions: HCT116 beta-catenin knockout viability, CellTiter-Glo, 60 h; at 10 µM; stronger effect = lower value;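 note: 0% = wells killed by 20 µM Hyamine and 100% = untreated DMSO cell wells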
[5] = viability of PTEN-null HCT116 cells – cell-based, HCT116 clonal line, CellTiter-Glo, pilot screen (AID 824;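 active = viability at or below 27.92% in each of two runs, the all-compound median minus 4 SD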;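 note: 0% = 20 µM Hyamine control and 100% = vehicle cell control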); conditions: HCT116 PTEN-deleted viability, 60 h, at 10 µM, stronger effect = lower value
[6] = RAM pathway blockade in budding yeast – dse1pr::URA3 reporter, 5-FOA selection, pilot screen (AID 869;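 active = inhibition over a set limit, the all-compound mean plus 3 SD, in both replicate runs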;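 note: 0% = DMSO wells with no growth and 100% = 10 µM 1-NA-PP1 with full growth; RAM network block rescues cells from 5-FOA so hits raise OD615 growth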); conditions: S. cerevisiae dse1pr::URA3 5-FOA growth, OD615, 2 d; at 10 µM; stronger effect = higher value; strain carries analog-sensitive mutant Cbk1 kinase
[7] = RAM signaling pathway blockade in yeast – S. cerevisiae, Pdr1DBD-CYC8 efflux-inhibited sensitized strain, primary screen (AID 1298;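 active = RAM network inhibition above 8.4% in each of two replicates, 3 SD over the compound average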;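 note: 0% = DMSO untreated cells without growth and 100% = 10 µM 1-NA-PP1 full growth; higher means more yeast growth rescued from 5-FOA killing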); conditions: S. cerevisiae cbk1-as DSE1-URA3 strain, 5-FOA growth OD615, 2 d; at 50 µM; stronger effect = higher value

O=C1c2ccccc2C(O)N1Cc1ccc2c(c1)OCO2 (configuration not stated)
inactive: growth inhibition [1] 4.13% | growth inhibition [2] -0.895% | viability increase [3] -0.74% | viability [4] 103% | viability [5] 106% | inhibition [6] 0.38% | RAM network inhibition [7] 1.6%

COc1ccc(C(C#N)Nc2ccccc2OC)cc1 (configuration not stated)
inactive: growth inhibition [1] -7.99% | growth inhibition [2] -12.7% | viability increase [3] -2.75% | viability [4] 80.9% | viability [5] 96% | inhibition [6] 0.35% | RAM network inhibition [7] 2.51%

CC1=C(C(=O)OC2CCCCC2)C(c2ccco2)n2ncnc2N1 (configuration not stated)
inactive: growth inhibition [1] -9.02% | growth inhibition [2] 4.91% | viability increase [3] -1.43% | viability [4] 90.7% | viability [5] 88.8% | inhibition [6] 1.47% | RAM network inhibition [7] 5.64%

O=C(C(Cc1ccccc1)n1cccc1)N1CCc2ccccc21 (configuration not stated)
inactive: growth inhibition [1] -16.3% | growth inhibition [2] -9.65% | viability increase [3] -3.05% | viability [4] 81.2% | viability [5] 68.2% | inhibition [6] 2.29% | RAM network inhibition [7] 3.93%

O=C(Cn1cnc2c(nnn2-c2ccccc2)c1=O)NCc1ccco1
inactive: growth inhibition [1] 1.43% | growth inhibition [2] 3.14% | viability increase [3] -3.77% | viability [4] 104% | viability [5] 89.8% | inhibition [6] 0.32% | RAM network inhibition [7] 0.83%

O=C(Nc1cccc(Br)c1)c1cc2ccccc2o1
inactive: growth inhibition [1] -5.65% | growth inhibition [2] -7.8% | viability increase [3] -5% | viability [4] 65.5% | viability [5] 64.3% | inhibition [6] 0.03% | RAM network inhibition [7] 3.48%

O=S(=O)(NCc1ccc2c(c1)OCO2)c1cnc[nH]1
inactive: growth inhibition [1] -5.07% | growth inhibition [2] 0.305% | viability increase [3] 1.17% | viability [4] 107% | viability [5] 106% | inhibition [6] 0.885% | RAM network inhibition [7] 0.72%

Nc1ccc(-c2nc3ccccc3[nH]2)cc1
inactive: growth inhibition [1] -6.98% | growth inhibition [2] -10.1% | viability increase [3] -3.12% | viability [4] 97.3% | viability [5] 87.8% | inhibition [6] 2.31% | RAM network inhibition [7] 4.57%

C=C1c2cc(CC)ccc2NC(=O)N1c1ccc(C)cc1
inactive: growth inhibition [1] -6.46% | growth inhibition [2] -2.23% | viability increase [3] 3.36% | viability [4] 97.9% | viability [5] 101% | inhibition [6] 0.37% | RAM network inhibition [7] 0.61%

CC(C)(C)Nc1ncnc2c1cnn2-c1ccccc1
inactive: growth inhibition [1] -3.38% | growth inhibition [2] 17.3% | viability increase [3] 2% | viability [4] 92.3% | viability [5] 90.3% | inhibition [6] 1.31% | RAM network inhibition [7] -2.37%

O=C(CCCc1c[nH]c2ccccc12)N1CCN(c2ccc(N3CCOCC3)nn2)CC1
inactive: growth inhibition [1] -2.69% | growth inhibition [2] -3.36% | viability increase [3] -1.4% | viability [4] 102% | viability [5] 105% | inhibition [6] 0.485% | RAM network inhibition [7] -0.41%

CCOC(=O)CCCSc1nc2sc(C)c(C)c2c(=O)[nH]1
inactive: growth inhibition [1] -12.1% | growth inhibition [2] -15.5% | viability increase [3] -0.74% | viability [4] 102% | viability [5] 98.5% | inhibition [6] 3.01% | RAM network inhibition [7] 3.95%

NC(=O)C1CCN(C(=O)c2ccc(CS(=O)(=O)c3c(Cl)cccc3Cl)o2)CC1
inactive: growth inhibition [1] -1.46% | growth inhibition [2] -0.415% | viability increase [3] -0.98% | viability [4] 109% | viability [5] 98.3% | inhibition [6] 1.49% | RAM network inhibition [7] 1.38%

O=C(NC1CCS(=O)(=O)C1)C1CCCCN1S(=O)(=O)c1ccc(Cl)cc1 (configuration not stated)
inactive: growth inhibition [1] -5.22% | growth inhibition [2] -3.24% | viability increase [3] -1.52% | viability [4] 95% | viability [5] 90.8% | inhibition [6] 1.53% | RAM network inhibition [7] 2.19%

O=C(CCc1nc2ccccc2[nH]1)N1CCN(C(=O)c2ccco2)CC1
inactive: growth inhibition [1] -9.21% | growth inhibition [2] -5.44% | viability increase [3] -0.98% | viability [4] 101% | viability [5] 96.7% | inhibition [6] 0.87% | RAM network inhibition [7] 1.88%

Cn1c(=O)[nH]c(=O)c2c1nc(N1CCN(c3ccccc3)CC1)n2CCSc1ncccn1
inactive: growth inhibition [1] -4.54% | growth inhibition [2] 7.86% | viability increase [3] -2.82% | viability [4] 93% | viability [5] 82.6% | inhibition [6] 0.42% | RAM network inhibition [7] 4.89%

Cc1cc(C)n2nc(C(=O)Oc3ccc4c(c3)OCO4)nc2n1
inactive: growth inhibition [1] -3.75% | growth inhibition [2] -24% | viability increase [3] -1.75% | viability [4] 99% | viability [5] 104% | inhibition [6] 1.7% | RAM network inhibition [7] 3.06%

Oc1c(C(c2cccc(F)c2)N2CCN(Cc3ccccc3)CC2)sc2ncnn12 (configuration not stated)
inactive: growth inhibition [1] -6.58% | growth inhibition [2] 3.16% | viability increase [3] -0.83% | viability [4] 87.7% | viability [5] 80.7% | inhibition [6] 0.05% | RAM network inhibition [7] -2.27%

COC(=O)C1C(=O)c2c([nH]c(C(=O)OC3CCCC3C)c2C)CC1C (configuration not stated)
inactive: growth inhibition [1] -4.87% | growth inhibition [2] -2.27% | viability increase [3] 3.21% | viability [4] 81.2% | viability [5] 72.7% | inhibition [6] 2.68% | RAM network inhibition [7] 3.76%

O=C(c1cccs1)n1cc(C(=S)N2CCOCC2)c2ccccc21
inactive: growth inhibition [1] -4.95% | growth inhibition [2] -0.915% | viability increase [3] -0.89% | viability [4] 94.2% | viability [5] 88.1% | inhibition [6] 1.71% | RAM network inhibition [7] 4.07%

C=C(C)Cn1c(N2CCCC2)nc2c1c(=O)[nH]c(=O)n2C
inactive: growth inhibition [1] -1.91% | growth inhibition [2] -5.8% | viability increase [3] -1.97% | viability [4] 108% | viability [5] 96.6% | inhibition [6] 1.32% | RAM network inhibition [7] 2.05%

C=CCn1c(C(C)NC(=O)CCC)nc2ccccc21 (configuration not stated)
inactive: growth inhibition [1] 0.415% | growth inhibition [2] 7.8% | viability increase [3] -0.88% | viability [4] 104% | viability [5] 93.9% | inhibition [6] 1.11% | RAM network inhibition [7] -0.02%

CCOC(=O)c1ccc(N2C(=O)CC(SCC(N)C(=O)OCC)C2=O)cc1 (configuration not stated)
inactive: growth inhibition [1] -4.09% | growth inhibition [2] -7.37% | viability increase [3] -2.49% | viability [4] 102% | viability [5] 85.6% | inhibition [6] 1.47% | RAM network inhibition [7] 3.7%

Cc1c(NC(=O)OCc2ccccc2)c(=O)n(-c2ccccc2)n1C
inactive: growth inhibition [1] -7.33% | growth inhibition [2] -0.325% | viability increase [3] 0.05% | viability [4] 109% | viability [5] 91.1% | inhibition [6] 1.35% | RAM network inhibition [7] 7.69%

c1csc(Cc2nc(-c3ccc(-n4cccc4)cc3)no2)c1
inactive: growth inhibition [1] -6.69% | growth inhibition [2] -14.7% | viability increase [3] -0.35% | viability [4] 106% | viability [5] 93.8% | inhibition [6] 3.12% | RAM network inhibition [7] 1.65%

COC(=O)C1=C(C)NC(=O)NC1C1CC=CCC1 (configuration not stated)
inactive: growth inhibition [1] -13.7% | growth inhibition [2] -8.8% | viability increase [3] 0.06% | viability [4] 96.2% | viability [5] 95.5% | inhibition [6] 3.1% | RAM network inhibition [7] 6.9%

COc1ccc(N(C)S(=O)(=O)c2cccc(C(=O)NC3=NCCS3)c2)cc1
inactive: growth inhibition [1] -4.93% | growth inhibition [2] -1.7% | viability increase [3] -1.55% | viability [4] 91.6% | viability [5] 89.8% | inhibition [6] 1.13% | RAM network inhibition [7] 2.28%

CSc1nc2sc3c(c2c(=O)n1C)CCCC3
inactive: growth inhibition [1] 7.93% | growth inhibition [2] 8.89% | viability increase [3] -0.98% | viability [4] 99.9% | viability [5] 94.7% | inhibition [6] 0.695% | RAM network inhibition [7] 3.94%

CCOC(=O)N1CCN(C(=O)CN(c2cc(C(F)(F)F)ccc2Cl)S(C)(=O)=O)CC1
inactive: growth inhibition [1] 0.24% | growth inhibition [2] 9.28% | viability increase [3] -1.79% | viability [4] 103% | viability [5] 99% | inhibition [6] -0.91% | RAM network inhibition [7] -0.25%

CC1=C(C(=O)OCC2CCCO2)C(c2ccccc2)NC(=O)N1 (configuration not stated)
inactive: growth inhibition [1] -9.26% | growth inhibition [2] -17.9% | viability increase [3] -0.06% | viability [4] 103% | viability [5] 99.8% | inhibition [6] 1.33% | RAM network inhibition [7] -0.93%

O=C1c2ccccc2C(O)N1c1ccc(Cl)cc1 (configuration not stated)
inactive: growth inhibition [1] -8.19% | growth inhibition [2] -7.83% | viability increase [3] -0.07% | viability [4] 93.4% | viability [5] 95.5% | inhibition [6] 0.58% | RAM network inhibition [7] 1.49%

CCc1nnc(SCc2ccc(OC)c(Br)c2)n1N
inactive: growth inhibition [1] 6.13% | growth inhibition [2] -2.06% | viability increase [3] -0.5% | viability [4] 104% | viability [5] 98.9% | inhibition [6] 0.21% | RAM network inhibition [7] 2.41%

CC1CCN(C(=O)CSc2ccc3nnc(-c4cccc(F)c4)n3n2)CC1
inactive: growth inhibition [1] -0.835% | growth inhibition [2] -0.735% | viability increase [3] -3.12% | viability [4] 79.5% | viability [5] 81.3% | inhibition [6] 0.67% | RAM network inhibition [7] -1.03%

O=C(NCCn1ccc2ccccc21)C1CCCCC1
inactive: growth inhibition [1] -13.3% | growth inhibition [2] -15.1% | viability increase [3] -0.84% | viability [4] 87.7% | viability [5] 87.2% | inhibition [6] 2.12% | RAM network inhibition [7] 2.92%

O=C(c1csc2c1CCCC2)N1CCCCC1
inactive: growth inhibition [1] 12.4% | growth inhibition [2] 8.33% | viability increase [3] -1.17% | viability [4] 99.2% | viability [5] 102% | inhibition [6] -0.145% | RAM network inhibition [7] 1.12%

Nc1cc(C(=O)c2cccs2)ccc1Cl
inactive: growth inhibition [1] -9.76% | growth inhibition [2] -0.475% | viability increase [3] -1.88% | viability [4] 90.9% | viability [5] 96.7% | inhibition [6] 0.165% | RAM network inhibition [7] 3.24%

— PubChem BioAssay
